Reference: ChEMBL document CHEMBL4689842, “EUbOPEN Chemogenomics Library wave 1” (2021)

Tested on: HEK-293T
Assay: Multiplex assay against HEK293T;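 on Population Tubulin-Different-Phenotype (%): share of the cells with healthy nuclei that show this phenotype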
Assay type: toxicity, cell-based
Details: human
How it was run: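 With compound added, live cells were imaged on a CQ1 microscope at 37°C and 5% CO2; staining with Hoechst33342, BioTracker Green Microtubule Cytoskeleton Dye, MitoTracker Red and Annexin V Alexa Fluor 680 had been done at seeding. The CellPathfinder machine-learning gating scheme split cells into Hoechst high-intensity objects or normal cells, normal cells into healthy, pyknosed or fragmented nuclei, and pyknosed cells into mitotic or apoptotic. The tubulin, mitochondrial-mass and membrane-permeability phenotypes are per cents of healthy-nucleus cells.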

[1] = 12 h, 1 µM, compound concentration 1 uM, replicate 1
[2] = 12 h, 1 µM, compound concentration 1 uM, replicate 2
[3] = 12 h, 10 µM, compound concentration 10 uM, replicate 1
[4] = 12 h, 10 µM, compound concentration 10 uM, replicate 2
[5] = 24 h, 1 µM, compound concentration 1 uM, replicate 1
[6] = 24 h, 1 µM, compound concentration 1 uM, replicate 2
[7] = 24 h, 10 µM, compound concentration 10 uM, replicate 1
[8] = 24 h, 10 µM, compound concentration 10 uM, replicate 2
[9] = 48 h, 1 µM, compound concentration 1 uM, replicate 1
[10] = 48 h, 1 µM, compound concentration 1 uM, replicate 2
[11] = 48 h, 10 µM, compound concentration 10 uM, replicate 1
[12] = 48 h, 10 µM, compound concentration 10 uM, replicate 2

## CC(C)c1cc(Nc2nc(N3CCC[C@H](N)C3)ncc2C(N)=O)cc(C(C)C)n1
[1]
  Population Apoptotic (%): 61%
  Population Fragmented Nuclei (%): 9%
  Population Healthy Nuclei (%): 30%
  Population Hoechst High Intensity Objects (%): 11%
  Population Membrane Permeable-Phenotype (%): 9%
  Population Mitochondria Different-Phenotype (%): 95%
  Population Mitotic Cells (%): 38%
  Population Normal (%): 88%
  Population Pyknosed Nuclei (%): 60%
  Population Tubulin-Different-Phenotype (%): 100%
  Total Cell Count: 225
[2]
  Population Apoptotic (%): 52%
  Population Fragmented Nuclei (%): 5%
  Population Healthy Nuclei (%): 26%
  Population Hoechst High Intensity Objects (%): 7%
  Population Membrane Permeable-Phenotype (%): 8%
  Population Mitochondria Different-Phenotype (%): 91%
  Population Mitotic Cells (%): 47%
  Population Normal (%): 92%
  Population Pyknosed Nuclei (%): 68%
  Population Tubulin-Different-Phenotype (%): 97%
  Total Cell Count: 140
[3]
  Population Apoptotic (%): 88%
  Population Healthy Nuclei (%): 6%
  Population Hoechst High Intensity Objects (%): 18%
  Population Membrane Permeable-Phenotype (%): 0%
  Population Mitochondria Different-Phenotype (%): 93%
  Population Mitotic Cells (%): 11%
  Population Normal (%): 81%
  Population Pyknosed Nuclei (%): 86%
  Population Tubulin-Different-Phenotype (%): 43%
  Total Cell Count: 313
[4]
  Population Apoptotic (%): 64%
  Population Fragmented Nuclei (%): 7%
  Population Healthy Nuclei (%): 5%
  Population Hoechst High Intensity Objects (%): 5%
  Population Membrane Permeable-Phenotype (%): 10%
  Population Mitochondria Different-Phenotype (%): 90%
  Population Mitotic Cells (%): 35%
  Population Normal (%): 94%
  Population Pyknosed Nuclei (%): 87%
  Population Tubulin-Different-Phenotype (%): 40%
  Total Cell Count: 206
[5]
  Population Apoptotic (%): 65%
  Population Fragmented Nuclei (%): 8%
  Population Healthy Nuclei (%): 28%
  Population Hoechst High Intensity Objects (%): 14%
  Population Membrane Permeable-Phenotype (%): 5%
  Population Mitochondria Different-Phenotype (%): 94%
  Population Mitotic Cells (%): 34%
  Population Normal (%): 85%
  Population Pyknosed Nuclei (%): 63%
  Population Tubulin-Different-Phenotype (%): 91%
  Total Cell Count: 234
[6]
  Population Apoptotic (%): 62%
  Population Fragmented Nuclei (%): 9%
  Population Healthy Nuclei (%): 40%
  Population Hoechst High Intensity Objects (%): 5%
  Population Membrane Permeable-Phenotype (%): 9%
  Population Mitochondria Different-Phenotype (%): 89%
  Population Mitotic Cells (%): 37%
  Population Normal (%): 94%
  Population Pyknosed Nuclei (%): 49%
  Population Tubulin-Different-Phenotype (%): 96%
  Total Cell Count: 170
[7]
  Population Apoptotic (%): 90%
  Population Fragmented Nuclei (%): 14%
  Population Healthy Nuclei (%): 2%
  Population Hoechst High Intensity Objects (%): 22%
  Population Membrane Permeable-Phenotype (%): 0%
  Population Mitochondria Different-Phenotype (%): 100%
  Population Mitotic Cells (%): 9%
  Population Normal (%): 77%
  Population Pyknosed Nuclei (%): 82%
  Population Tubulin-Different-Phenotype (%): 28%
  Total Cell Count: 321
[8]
  Population Apoptotic (%): 89%
  Population Fragmented Nuclei (%): 11%
  Population Healthy Nuclei (%): 15%
  Population Hoechst High Intensity Objects (%): 8%
  Population Membrane Permeable-Phenotype (%): 10%
  Population Mitochondria Different-Phenotype (%): 40%
  Population Mitotic Cells (%): 10%
  Population Normal (%): 91%
  Population Pyknosed Nuclei (%): 72%
  Population Tubulin-Different-Phenotype (%): 70%
  Total Cell Count: 206
[9]
  Population Apoptotic (%): 72%
  Population Fragmented Nuclei (%): 13%
  Population Healthy Nuclei (%): 39%
  Population Hoechst High Intensity Objects (%): 15%
  Population Membrane Permeable-Phenotype (%): 2%
  Population Mitochondria Different-Phenotype (%): 85%
  Population Mitotic Cells (%): 27%
  Population Normal (%): 84%
  Population Pyknosed Nuclei (%): 46%
  Population Tubulin-Different-Phenotype (%): 95%
  Total Cell Count: 246
[10]
  Population Apoptotic (%): 66%
  Population Fragmented Nuclei (%): 7%
  Population Healthy Nuclei (%): 55%
  Population Hoechst High Intensity Objects (%): 7%
  Population Membrane Permeable-Phenotype (%): 3%
  Population Mitochondria Different-Phenotype (%): 81%
  Population Mitotic Cells (%): 33%
  Population Normal (%): 92%
  Population Pyknosed Nuclei (%): 36%
  Population Tubulin-Different-Phenotype (%): 96%
  Total Cell Count: 213
[11]
  Population Apoptotic (%): 71%
  Population Fragmented Nuclei (%): 22%
  Population Healthy Nuclei (%): 2%
  Population Hoechst High Intensity Objects (%): 17%
  Population Membrane Permeable-Phenotype (%): 0%
  Population Mitochondria Different-Phenotype (%): 100%
  Population Mitotic Cells (%): 28%
  Population Normal (%): 82%
  Population Pyknosed Nuclei (%): 74%
  Population Tubulin-Different-Phenotype (%): 57%
  Total Cell Count: 341
[12]
  Population Apoptotic (%): 92%
  Population Fragmented Nuclei (%): 23%
  Population Healthy Nuclei (%): 26%
  Population Hoechst High Intensity Objects (%): 7%
  Population Membrane Permeable-Phenotype (%): 13%
  Population Mitochondria Different-Phenotype (%): 64%
  Population Mitotic Cells (%): 7%
  Population Normal (%): 92%
  Population Pyknosed Nuclei (%): 50%
  Population Tubulin-Different-Phenotype (%): 91%
  Total Cell Count: 182
Replicate 1
  Population Apoptotic (%): 30%
  Population Fragmented Nuclei (%): 5%
  Population Healthy Nuclei (%): 23%
  Population Hoechst High Intensity Objects (%): 12%
  Population Membrane Permeable-Phenotype (%): 0%
  Population Mitochondria Different-Phenotype (%): 74%
  Population Mitotic Cells (%): 69%
  Population Normal (%): 87%
  Population Pyknosed Nuclei (%): 71%
  Population Tubulin-Different-Phenotype (%): 3%

## CC[C@H](Nc1ncnc2[nH]cnc12)c1nc2cccc(F)c2c(=O)n1-c1ccccc1 [IDELALISIB]
[1]
  Population Apoptotic (%): 22%
  Population Fragmented Nuclei (%): 18%
  Population Healthy Nuclei (%): 46%
  Population Hoechst High Intensity Objects (%): 14%
  Population Membrane Permeable-Phenotype (%): 12%
  Population Mitochondria Different-Phenotype (%): 15%
  Population Mitotic Cells (%): 77%
  Population Normal (%): 85%
  Population Pyknosed Nuclei (%): 34%
  Population Tubulin-Different-Phenotype (%): 29%
  Total Cell Count: 588
[2]
  Population Apoptotic (%): 10%
  Population Fragmented Nuclei (%): 5%
  Population Healthy Nuclei (%): 85%
  Population Hoechst High Intensity Objects (%): 3%
  Population Membrane Permeable-Phenotype (%): 11%
  Population Mitochondria Different-Phenotype (%): 18%
  Population Mitotic Cells (%): 89%
  Population Normal (%): 96%
  Population Pyknosed Nuclei (%): 9%
  Population Tubulin-Different-Phenotype (%): 64%
  Total Cell Count: 1315
[3]
  Population Apoptotic (%): 18%
  Population Fragmented Nuclei (%): 15%
  Population Healthy Nuclei (%): 60%
  Population Hoechst High Intensity Objects (%): 9%
  Population Membrane Permeable-Phenotype (%): 4%
  Population Mitochondria Different-Phenotype (%): 3%
  Population Mitotic Cells (%): 81%
  Population Normal (%): 91%
  Population Pyknosed Nuclei (%): 23%
  Population Tubulin-Different-Phenotype (%): 2%
  Total Cell Count: 500
[4]
  Population Apoptotic (%): 8%
  Population Fragmented Nuclei (%): 8%
  Population Healthy Nuclei (%): 86%
  Population Hoechst High Intensity Objects (%): 2%
  Population Membrane Permeable-Phenotype (%): 1%
  Population Mitochondria Different-Phenotype (%): 10%
  Population Mitotic Cells (%): 91%
  Population Normal (%): 97%
  Population Pyknosed Nuclei (%): 5%
  Population Tubulin-Different-Phenotype (%): 7%
  Total Cell Count: 1603
[5]
  Population Apoptotic (%): 17%
  Population Fragmented Nuclei (%): 14%
  Population Healthy Nuclei (%): 67%
  Population Hoechst High Intensity Objects (%): 10%
  Population Membrane Permeable-Phenotype (%): 16%
  Population Mitochondria Different-Phenotype (%): 12%
  Population Mitotic Cells (%): 82%
  Population Normal (%): 89%
  Population Pyknosed Nuclei (%): 18%
  Population Tubulin-Different-Phenotype (%): 48%
  Total Cell Count: 613
[6]
  Population Apoptotic (%): 8%
  Population Fragmented Nuclei (%): 17%
  Population Healthy Nuclei (%): 77%
  Population Hoechst High Intensity Objects (%): 3%
  Population Membrane Permeable-Phenotype (%): 28%
  Population Mitochondria Different-Phenotype (%): 4%
  Population Mitotic Cells (%): 91%
  Population Normal (%): 96%
  Population Pyknosed Nuclei (%): 4%
  Population Tubulin-Different-Phenotype (%): 68%
  Total Cell Count: 2065
[7]
  Population Apoptotic (%): 18%
  Population Fragmented Nuclei (%): 11%
  Population Healthy Nuclei (%): 77%
  Population Hoechst High Intensity Objects (%): 5%
  Population Membrane Permeable-Phenotype (%): 8%
  Population Mitochondria Different-Phenotype (%): 4%
  Population Mitotic Cells (%): 81%
  Population Normal (%): 94%
  Population Pyknosed Nuclei (%): 10%
  Population Tubulin-Different-Phenotype (%): 7%
  Total Cell Count: 587
[8]
  Population Apoptotic (%): 3%
  Population Fragmented Nuclei (%): 29%
  Population Healthy Nuclei (%): 68%
  Population Hoechst High Intensity Objects (%): 3%
  Population Membrane Permeable-Phenotype (%): 5%
  Population Mitochondria Different-Phenotype (%): 1%
  Population Mitotic Cells (%): 96%
  Population Normal (%): 96%
  Population Pyknosed Nuclei (%): 2%
  Total Cell Count: 2772
